26 molecules from ChEMBL document CHEMBL4007508, “Discovery and Pre-Clinical Characterization of Third-Generation 4-H Heteroaryldihydropyrimidine (HAP) Analogues as Hepatitis B Virus (HBV) Capsid Inhibitors” (J Med Chem, 2017) can be followed below.

Data set [1] is described as follows: Selectivity index, ratio of CC50 for HBV infected human HepDE19 cells to EC50 for HBV infected in human HepG2(2.2.15) cells. The essentials: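 Selectivity index calculated as CC50 (HepDE19, CCK-8 viability after 5 days) divided by EC50 (HBV DNA reduction in HepG2.2.15 cells, qPCR).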
For data set [2], the system named is Hepatitis B virus. Kind of data set: Antiviral activity against HBV infected in human HepG2(2.2.15) cells assessed as decrease in HBV genome replication after 5 days by qPCR method. Format: functional, cell-based. The settings on record: HepG2 2.2.15, 120 h. The essentials: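 HepG2.2.15 cells (stable HBV genome, Hep G2-derived; DMEM-F12, 10% FBS, penicillin/streptomycin, 0.5 mg/mL G418) seeded 3 × 10^4/well, incubated overnight at 37 °C. Compounds serially half-log diluted in DMSO, then in medium; final DMSO 0.5%. HBV DNA extracted and quantified by qPCR.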
On the technique in general: Real-time PCR tracks product formation cycle by cycle.

Data set [3] is described as follows: Cytotoxicity against HBV infected human HepDE19 cells assessed as decrease in cell viability after 5 days by CCK8 assay. It is filed as cell-based. A digest of the protocol:
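Tetracycline-inducible HBV HepDE19 cells seeded 5 × 10^3/well and treated with compounds. After 5 days, viability read by CCK-8 (2 h, 37 °C; absorbance 450 and 630 nm).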
(Tetrazolium assays rely on reduction of a dye to a coloured formazan, in cell work by metabolically active cells.)

Structures are written as SMILES. pEC50: −log10 of the molar value.

With `CCOC(=O)C1=C(CN2CCOC[C@H]2C(=O)O)NC(c2nccs2)=N[C@H]1c1ccc(F)cc1F`, in data set [1], the “Ratio CC50/EC50” value was greater than 7143. In data set [2], the pEC50 – broadly, the EC50 on a negative log10 scale, so that one unit is a factor of ten – was 7.85. The CC50 – broadly, the concentration giving 50% cytotoxicity – at 120 h in data set [3] was greater than 100 µM.
`COC(=O)C1=C(C)NC(c2nccs2)=NC1c1cccc(C(=O)O)c1` (centres undefined): the pEC50 in data set [2] was less than 6.00.
For `COC(=O)C1=C(CN2CCOC[C@H]2C(=O)O)NC(c2nccs2)=N[C@H]1c1ccc(C(F)(F)F)cc1Cl`, in data set [1], the “Ratio CC50/EC50” value stood at 431. In data set [2], the pEC50 is less than 7.00. Further, the CC50 at 120 h in data set [3] was 50 µM.
In the case of `CC1=C(C(=O)O)C(c2ccc(F)cc2Cl)N=C(c2nccs2)N1` (centres undefined), the pEC50 in data set [2] is less than 6.00.
For `CCOC(=O)C1=C(CN2CCOC[C@H]2C(=O)O)NC(c2nccs2)=N[C@H]1c1ccc(F)c(F)c1C`, the pEC50 in data set [2] was 9.22. Besides, the CC50 at 120 h in data set [3] came to 97 µM.
For the molecule `COC(=O)C1=C(CN2CCOC[C@H]2C(=O)O)NC(c2ncco2)=N[C@H]1c1ccc(F)cc1Cl`, the pEC50 in data set [2] was less than 6.00. In data set [3], the CC50 at 120 h is greater than 100 µM.
Taken in the same sequence, the figures for `COC(=O)C1=C(CN2CCOC[C@H]2C(=O)O)NC(c2nccs2)=N[C@H]1c1ccc(F)cc1C1CC1` were less than 7.00 and greater than 100 µM.
Turning to `CCOC(=O)C1=C(CN2CCOC[C@H]2C(=O)O)NC(c2nccs2)=N[C@H]1c1ccc(OC)cc1`, the pEC50 in data set [2] is less than 7.00.
As for `COC(=O)C1=C(CN2CCOC[C@H]2C(=O)O)NC(c2ncccn2)=N[C@H]1c1ccc(F)cc1Cl`, the pEC50 in data set [2] was less than 6.00. Further, in data set [3], the 50% cytotoxic concentration (CC50) at 120 h is greater than 100 µM.
Regarding `CCOC(=O)C1=C(CN2CCOC[C@H]2C(=O)O)NC(c2nccs2)=N[C@H]1c1cccc(Cl)c1Cl`, the pEC50 in data set [2] was less than 7.00.
For the molecule `COC(=O)C1=C(CN2CCOC[C@H]2C(=O)O)NC(c2nccs2)=N[C@H]1c1ccc(F)cc1Br`, the pEC50 in data set [2] was 8.22. In data set [3], the CC50 at 120 h is greater than 100 µM.
As for `N#CC1=C(CN2CCOC[C@H]2C(=O)O)NC(c2nccs2)=N[C@H]1c1ccc(F)cc1Cl`, the pEC50 in data set [2] was less than 6.00.
Regarding `COC(=O)C1=C(CN2CCCC[C@H]2C(=O)O)NC(c2nccs2)=N[C@H]1c1ccc(F)cc1Cl`, the negative-log EC50 (pEC50) in data set [2] was less than 6.00.
In the case of `COC(=O)C1=C(CN2CCOC[C@H]2C(=O)O)NC(c2nc(C3CC3)cs2)=N[C@H]1c1ccc(F)cc1Cl`, the pEC50 in data set [2] was 7.66.
Turning to `CCOC(=O)C1=C(CN2CCOC[C@H]2C(=O)O)NC(c2nccs2)=N[C@H]1c1ccc(C#N)cc1`, the pEC50 in data set [2] is less than 7.00.
With `CCOC(=O)C1=C(CN2CCOC[C@H]2C(=O)O)NC(c2nccs2)=N[C@H]1c1ccc(F)cc1Br`, in data set [3], the cytotoxic concentration (CC50) at 120 h worked out at 72 µM.
With `CCOC(=O)C1=C(CN2CCOC[C@H]2C(=O)O)NC(c2nccs2)=N[C@H]1c1cccc(C#N)c1Cl`, the pEC50 in data set [2] was less than 7.00.
As for `CCOC(=O)C1=C(CN2CCOC[C@H]2C(=O)O)NC(c2nccs2)=N[C@H]1c1cccc(F)c1Br`, in data set [2], the pEC50 is 9.15. Further, the CC50 at 120 h in data set [3] was found to be 95 µM.
Consider `COC(=O)C1=C(CN2CCN(C(C)=O)C[C@H]2C(=O)O)NC(c2nccs2)=N[C@H]1c1ccc(F)cc1Cl`, for which the pEC50 in data set [2] was less than 6.00.
As for `CCNC(=O)C1=C(CN2CCOC[C@H]2C(=O)O)NC(c2nccs2)=N[C@H]1c1ccc(F)cc1Cl`, in data set [2], the pEC50 is less than 6.00.
Same read-out and setting: then `COC(=O)C1=C(C)NC(c2ncc(F)cc2F)=N[C@H]1c1ccc(F)cc1Cl`, with 7.10 to 7.30.
On to `CCOC(=O)C1=C(CN2CCOC[C@H]2C(=O)O)NC(c2nccs2)=N[C@H]1c1ccc(Br)cc1Cl`, for which, in data set [2], the pEC50 was 8.52. Moreover, the CC50 at 120 h in data set [3] worked out at 31 µM.
On to `COC(=O)C1=C(CN2CCNC[C@H]2C(=O)O)NC(c2nccs2)=N[C@H]1c1ccc(F)cc1Cl`, for which the pEC50 in data set [2] was less than 6.00.
Turning to `CC(C)(C)OC(=O)C1=C(CN2CCOC[C@H]2C(=O)O)NC(c2nccs2)=N[C@H]1c1ccc(F)cc1Cl`, the pEC50 in data set [2] was less than 7.00. Besides, in data set [3], the CC50 at 120 h amounted to 41 µM.
Consider `COC(=O)C1=C(C)NC(c2nc(C(=O)O)cs2)=NC1c1ccc(F)cc1Cl` (centres undefined), for which the pEC50 in data set [2] was less than 6.00.
For the molecule `COC(=O)C1=C(CN2CCOC[C@H]2C(=O)O)NC(c2nccs2)=N[C@H]1c1ccc(F)cc1C(F)(F)F`, in data set [2], the negative logarithm of the EC50 (pEC50) is less than 7.00. For the same molecule, the CC50 at 120 h in data set [3] is greater than 100 µM.
